Activity calls are given as the source filed them. The calls are words filed in the database; no cut-off is given here.

In one test the test system is MV4-11. In words: Growth inhibition of human MV4-11 cells at 2.5 to 50 uM incubated for 3 days by CellTiter-Glo luminescent cell viability assay relative to control. It counts as functional, cell-based. Particulars: dose 2.5-50 µM, time 3.0 day. A digest of the protocol:
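MOLM13 and MV4;11 were grown in RPMI-1640 + 10% FBS, U2OS in DMEM + 10% FBS. Treatment with DMSO or compound for 3 days. Viability read by CellTiter-Glo luminescence and expressed as % of DMSO-treated cells. Mean ± SEM, n = 3.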
(In general: In ATP-based viability assays light output follows the ATP content of the culture.)

The target of test [1] is T1, Protein AF-9 (Homo sapiens) (UniProt P42568).
T1 sequence (whole entry): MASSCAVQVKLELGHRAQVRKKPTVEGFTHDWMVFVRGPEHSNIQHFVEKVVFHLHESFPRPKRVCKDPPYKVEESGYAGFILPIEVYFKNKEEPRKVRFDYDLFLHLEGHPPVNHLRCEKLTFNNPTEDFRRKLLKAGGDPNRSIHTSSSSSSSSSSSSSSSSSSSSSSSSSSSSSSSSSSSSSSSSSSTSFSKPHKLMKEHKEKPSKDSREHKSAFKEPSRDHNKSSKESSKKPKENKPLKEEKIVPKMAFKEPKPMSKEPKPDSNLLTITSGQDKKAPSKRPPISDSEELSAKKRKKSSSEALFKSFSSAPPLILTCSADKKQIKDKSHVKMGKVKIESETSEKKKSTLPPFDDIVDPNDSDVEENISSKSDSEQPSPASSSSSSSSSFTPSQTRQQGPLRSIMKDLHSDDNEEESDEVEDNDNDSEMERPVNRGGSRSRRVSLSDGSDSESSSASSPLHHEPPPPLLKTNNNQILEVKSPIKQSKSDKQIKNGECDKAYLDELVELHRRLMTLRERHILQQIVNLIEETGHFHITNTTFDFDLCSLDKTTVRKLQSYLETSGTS
In words: Stabilization of AF9 in human HeLa cells assessed as inhibition of high temperature-induced AF9 protein degradation at 20 uM incubated for 5 hrs by cellular thermal shift assay. It counts as cell-based. A digest of the protocol: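 Cells (MOLM13, MV4;11 or HeLa) were treated with 20 μM compound or DMSO for 5 h, washed with PBS and resuspended in PBS with protease inhibitors, about 3 million cells per aliquot. Aliquots were heated 3 min at the indicated temperatures, then held 2 min at room temperature. Lysis was by NP40/glycerol/DTT buffer and three freeze-thaw cycles, followed by a 13,000 rpm spin at 4 °C. Soluble ENL, GAS41 or AF9 in supernatants was measured by western blot with β-actin loading control.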

For test [2], the target named is YEATS domain-containing protein 4 (Homo sapiens, UniProt O95619). Nature of the test: Inhibition of human His-GAS41 YEATS domain and biotinylated H3K27ac peptide interaction at 20 uM by AlphaScreen assay. On the technique in general: In Alpha technology, singlet oxygen from a donor bead excites a nearby acceptor bead.
Sequence of YEATS domain-containing protein 4 (O95619 whole entry, the tested form may be a part): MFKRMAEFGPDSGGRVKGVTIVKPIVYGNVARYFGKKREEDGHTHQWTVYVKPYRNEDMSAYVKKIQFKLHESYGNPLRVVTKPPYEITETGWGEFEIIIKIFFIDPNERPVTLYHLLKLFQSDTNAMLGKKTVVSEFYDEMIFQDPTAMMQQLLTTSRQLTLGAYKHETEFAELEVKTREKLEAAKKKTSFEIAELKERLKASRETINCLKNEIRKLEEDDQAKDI
Test [3] has as its target T2, YEATS domain-containing protein 2 (Homo sapiens, UniProt Q9ULM3).
T2 sequence (Q9ULM3 whole entry): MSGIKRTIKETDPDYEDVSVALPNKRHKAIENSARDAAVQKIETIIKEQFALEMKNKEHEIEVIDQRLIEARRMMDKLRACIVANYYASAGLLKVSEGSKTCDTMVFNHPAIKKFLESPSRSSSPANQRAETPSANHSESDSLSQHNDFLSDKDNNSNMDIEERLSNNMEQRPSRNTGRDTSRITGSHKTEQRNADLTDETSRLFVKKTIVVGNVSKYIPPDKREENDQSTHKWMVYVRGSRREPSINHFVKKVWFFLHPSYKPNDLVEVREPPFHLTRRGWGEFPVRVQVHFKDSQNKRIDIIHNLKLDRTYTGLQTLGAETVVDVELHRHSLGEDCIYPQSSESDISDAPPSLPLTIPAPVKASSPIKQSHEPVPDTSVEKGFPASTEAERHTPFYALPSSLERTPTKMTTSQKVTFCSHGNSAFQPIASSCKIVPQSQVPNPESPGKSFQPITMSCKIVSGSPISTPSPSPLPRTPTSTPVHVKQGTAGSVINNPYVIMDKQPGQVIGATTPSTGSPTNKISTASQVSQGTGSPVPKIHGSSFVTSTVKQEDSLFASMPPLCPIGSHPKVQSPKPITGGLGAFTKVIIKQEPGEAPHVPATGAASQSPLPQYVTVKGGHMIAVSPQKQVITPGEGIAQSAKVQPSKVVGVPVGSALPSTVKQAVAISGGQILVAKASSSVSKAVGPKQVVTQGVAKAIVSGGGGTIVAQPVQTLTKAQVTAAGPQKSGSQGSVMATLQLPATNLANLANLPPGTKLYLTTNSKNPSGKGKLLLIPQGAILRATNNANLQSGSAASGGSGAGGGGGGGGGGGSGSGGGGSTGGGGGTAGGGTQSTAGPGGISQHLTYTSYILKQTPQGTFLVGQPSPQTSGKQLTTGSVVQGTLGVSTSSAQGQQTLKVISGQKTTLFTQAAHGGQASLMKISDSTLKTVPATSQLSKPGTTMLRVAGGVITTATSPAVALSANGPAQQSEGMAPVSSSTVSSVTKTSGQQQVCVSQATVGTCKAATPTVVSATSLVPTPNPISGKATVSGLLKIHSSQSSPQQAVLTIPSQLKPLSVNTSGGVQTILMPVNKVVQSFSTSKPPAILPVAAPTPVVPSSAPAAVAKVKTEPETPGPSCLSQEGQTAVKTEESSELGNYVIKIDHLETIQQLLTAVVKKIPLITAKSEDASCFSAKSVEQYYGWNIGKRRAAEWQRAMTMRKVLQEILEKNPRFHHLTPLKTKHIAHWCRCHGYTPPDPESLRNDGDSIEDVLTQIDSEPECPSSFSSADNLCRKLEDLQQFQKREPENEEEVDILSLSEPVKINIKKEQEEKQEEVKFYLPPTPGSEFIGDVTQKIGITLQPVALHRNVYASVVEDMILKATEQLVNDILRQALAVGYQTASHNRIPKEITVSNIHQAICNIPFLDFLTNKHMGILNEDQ
In words: Inhibition of human His-YEATS2 YEATS domain and biotinylated […] peptide interaction by AlphaScreen assay. Put shortly: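 His-tagged YEATS domains were expressed in E. coli Rosetta-2 (DE3) pLysS and purified on Ni-NTA. Partners were biotinylated peptide on streptavidin donor and Ni2+-chelate acceptor beads: AF9 30 nM with H3K9ac, GAS41 100 nM with H3K27ac, YEATS2 100 nM with H3K27cr. Peptides at 30 nM, buffer 50 mM HEPES pH 7.4, 100 mM NaCl, 0.1% BSA, 0.05% CHAPS. Thirteen-point 3-fold series from 54 μM to 0.1 nM, 4–6 replicates, signal normalised to no-compound control, four-parameter fit.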

For a further test, the target named is T3, Protein AF-9 (Homo sapiens, UniProt P42568).
T3 sequence (P42568 whole entry): T1 sequence (whole entry)
In words: Inhibition of human His-AF9 YEATS domain and biotinylated H3K9ac peptide interaction by AlphaScreen assay.

Turning to `CN(C)Cc1ccc(CNC(=O)c2ccc3nncn3c2)cc1`, the “growth inhibition (GI)” value in the test with MV4-11 is “Active”. For the same compound, in test [1], the outcome was inactive. The inhibition entry in test [2] is “Active”. For the same compound, the figures for the IC50 (in test [3]; on Protein AF-9) were greater than 54 µM and 4.93 µM, respectively.

Values taken from ChEMBL document CHEMBL4808215, “Discovery of Selective Small-Molecule Inhibitors for the ENL YEATS Domain” (J Med Chem, 2021).
